Measurements pooled from the literature.
Compare with care: the assays were run in different laboratories.
ATXN3: Ataxin-3 (ATXN3, Homo sapiens, UniProt P54252)

SMILES	target	observed	action	method	concentration	inhibition [%]
C[C@@H]1CCCN1CCCCOc1ccc2occc(=O)c2c1	Bile salt-activated lipase (Homo sapiens, UniProt P19835)	enzyme activity	inhibitor	fluorescence	10 µM	6
CN(CCN1CCC(OC(=O)Nc2ccccc2-c2ccccc2)CC1)C(=O)c1ccc(CN2CCC(C(N)=O)CC2)cc1	Nociceptin receptor (OPRL1, Homo sapiens, UniProt P41146)	ligand displacement		radioligand	1 µM	0
Cn1cc(-c2cccc(N3CCc4c(sc5c4CC(C)(C)C5)C3=O)c2CO)cc(Nc2ccncn2)c1=O	Leucine-rich repeat serine/threonine-protein kinase 2 (LRRK2, Homo sapiens, UniProt Q5S007, G2019S)	enzyme activity	inhibitor		1 µM	-15
c1ccc(C(NCCNC(c2ccccc2)c2ccccc2)c2ccccc2)cc1	Apelin receptor (APLNR, Homo sapiens, UniProt P35414)	cell-free assay			10 µM	46
C#Cc1n[nH]c2c(-c3cn([C@@H](C)c4ccccc4)c(=O)[nH]c3=O)cc(F)cc12	Phosphatidylinositol 4-phosphate 3-kinase C2 domain-containing subunit alpha (PIK3C2A, Homo sapiens, UniProt O00443)	enzyme activity	inhibitor		0.1 µM	11.7
Cn1cc(-c2cc(F)cc(N3CCn4c(cc5c4CCCC5)C3=O)c2CO)cc(Nc2ccc(N3CCN(C4COC4)CC3)cn2)c1=O	Serine/threonine-protein kinase PAK 3 (PAK3, Homo sapiens, UniProt O75914)	enzyme activity	inhibitor		0.1 µM	16
N=C(N)c1ccc2cc(OC(=O)c3ccc(N=C(N)N)cc3)ccc2c1	ATXN3	enzyme activity	inhibitor		10 µM	0
CCN(CC)CCCC[C@H](NC(=O)[C@H](CC(C)C)NC(=O)[C@H](C)NC(=O)[C@H](Cc1ccccc1)NC(=O)c1ccc(C(C)(C)C)cc1)C(=O)N[C@@H](CO)C(=O)OC	5-hydroxytryptamine receptor 1A (HTR1A, Homo sapiens, UniProt P08908)	ligand displacement		radioligand	10 µM	19
COc1cc(Nc2ncc(F)c(Nc3ccc4c(n3)NC(=O)C(C)(C)O4)n2)cc(OC)c1OC	Serine/threonine-protein kinase RIO2 (RIOK2, Homo sapiens, UniProt Q9BVS4)	binding			10 µM	83
C#Cc1n[nH]c2c(-c3cn([C@@H](C)c4ccccn4)c(=O)[nH]c3=O)cc(F)cc12	Phosphatidylinositol 3-kinase catalytic subunit type 3 (PIK3C3, Homo sapiens, UniProt Q8NEB9)	enzyme activity	inhibitor		0.1 µM	8.6
CCOC(=O)c1ccc(OC(=O)CCCCCNC(=N)N)cc1	ATXN3	enzyme activity	inhibitor		10 µM	3
O=C(Nc1cccnn1)N1CCN([C@@H]2CCOc3cc(C(F)(F)F)ccc32)CC1	cGMP-inhibited 3',5'-cyclic phosphodiesterase 3A (PDE3A, Homo sapiens, UniProt Q14432)	cell-free assay			20 µM	4
